SENP1 FRET inh: human SENP1 catalytic domain inhibitors, primary screen, biochemical, FRET, uHTS. Sentrin-specific protease 1 (Homo sapiens), Q9P0U3. recombinant SENP1 catalytic domain, CyPet-SUMO1-YPet FRET cleavage. hit rate 0.21% among 360,000. AID 624204, 2012. inhibition, % at 10 µM;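 active means inhibition at least 30% at 10 µM, raw YFP signal under a set limit, fluorescence ratio 0.5 to 1.5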;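 further: 0% = enzyme with DMSO and 100% = no enzyme wells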
Target sequence (Q9P0U3 419-644 limits assumed): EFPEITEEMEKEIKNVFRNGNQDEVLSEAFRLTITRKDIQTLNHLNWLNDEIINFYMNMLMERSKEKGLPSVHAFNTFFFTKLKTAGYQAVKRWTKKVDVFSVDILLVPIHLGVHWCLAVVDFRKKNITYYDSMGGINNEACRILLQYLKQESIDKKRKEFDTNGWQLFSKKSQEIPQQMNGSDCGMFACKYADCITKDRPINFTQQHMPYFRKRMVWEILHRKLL
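Material: hSENP1 catalytic domain, recombinant; medium: Tris pH 8 with BME, BSA, NP40 and catalase; compound: single concentration of 10 µM compound, 0.5% DMSO final; technique: FRET read of cyan and yellow fluorescence; timing: 50 min enzyme reaction, room temperature, light-protected; reagent: SFCypet-SUMO1-SFYpet substrate at 25 nM; control set: no-enzyme low, enzyme-DMSO high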
GAA850 FXN act: FXN promoter activators, primary screen, cell-based, luciferase luminescence, HEK293 lucGAA850; HEK293 lucGAA850 FXN promoter luciferase reporter, 24 h; percent of 10 µM SAHA response; activation, % at 6 µM; hit rate 0.56% among 360,000; AID 540364, 2011;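 active means activation above the average of all compounds screened plus 3 SD, cutoff fixed separately per campaign, cut at about 7.5% in these data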;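 further: 0% = DMSO wells and 100% = 10 µM SAHA wells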
CTSL1 counter: Fasciola hepatica cathepsin L1 inhibitors, primary screen, counter-screen for PFM18AAP inhibitor project, biochemical, QFRET, fluorogenic peptide substrate. recombinant F. hepatica cathepsin L1, Z-Leu-Arg-MCA fluorescence. inhibition, % at 5.96 µM. hit rate 0.49% among 300,000;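 active means inhibition above the mean of all tested compounds plus 3 SD, set per screening campaign, cut at about 17% in these data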;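 further: 0% = plate median of test compound wells and 100% = 1 µM Z-Phe-Ala-diazomethylketone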
HDAC3 inhib: HDAC3 deacetylase inhibitors, primary screen, biochemical, fluorescence, cell-free homogeneous | Histone deacetylase 3 (Homo sapiens), O15379 | recombinant HDAC3, fluorogenic peptide/trypsin coupled | inhibition, % at 8.3 µM | hit rate 0.15% among 320,000; in the data active means inhibition above about 26%, passing the limit was not always enough
M18AAP inhibitor: PfM18AAP inhibitors, malaria aminopeptidase, primary screen, biochemical, QFRET, recombinant enzyme. hit rate 1.2% among 290,000. H-Glu-NHMec fluorogenic cleavage. inhibition, % at 7.35 µM. AID 1822, 2009;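 active means inhibition above the campaign mean inhibition over all tested compounds plus 3 SD, cut at about 28% in these data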;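 further: 0% = plate median of test compound wells and 100% = 2 mM ZnCl2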
AHR act: AHR activators, primary screen, cell-based, luminescence, luciferase reporter, human; Aryl hydrocarbon receptor (Homo sapiens), P35869; AHR-responsive luciferase reporter cells; activation, % at 5 µM; hit rate 2.5% among 320,000; AID 2796, 2010; in the data active means activation above about 47%;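 further: 0% = vehicle wells and 100% = reference agonist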
* hit, by the source's call; u = inconclusive; x = no result shown. Shown are actives, neighbours in structure and some others; about 4.2% of the full set was active somewhere.

SMILES	SENP1 FRET inh	GAA850 FXN act	CTSL1 counter	HDAC3 inhib	M18AAP inhibitor	AHR act
COc1ccccc1Nc1nc(NCC(C)C)nc(N)c1[N+](=O)[O-]	-0.7	3.5	2.8	10.2	4.8	79.1*
COc1cc(CN2C[C@@H](CO)O[C@@H](n3cnc4c(N5CCCC5)ncnc43)C2)cc(OC)c1OC	-0.9	1.4	x	x	x	x
COc1cc(/C=N\n2cnnc2)ccc1OCC(=O)Nc1ccc(C)cc1	0.6	2.5	6.0	-2.3	7.8	17.5
COc1ccc(S(=O)(=O)N2CCCCCC2)cc1C(=O)N(C)Cc1ccc(Cl)cc1Cl	0.6	0.0	8.7	3.8	x	0.1
CC[N+]1(CC)CC2=Cc3c(ccc4ccccc34)C(C)C2C1 (stereo unspecified)	-0.8	-0.9	-0.7	-10.2	3.1	7.3
O=C(NCC(O)c1ccccc1)c1cccs1 (stereo unspecified)	-2.3	2.6	-3.4	-4.4	2.7	7.1
Cc1ccc(-c2csc(NC(=O)c3c(C)noc3C)n2)s1	-23.3	0.3	x	8.2	x	76.0*
CC(C)c1ccc2nc(N)sc2c1	3.3	7.4	-1.4	-2.1	1.1	7.8
CCn1c(=O)c(=O)[nH]c2cc(C(=O)N(C)Cc3ccc(OC)c(F)c3)ccc21	-10.3	-1.3	-1.4	-0.1	4.6	2.2
Cc1ccc(CN2CC[C@H]3C=CCc4cccc(c43)C2)cc1	-12.1	-0.3	x	-2.5	x	2.3
COc1ccccc1C(=O)NC(=S)Nc1ccc(Cc2ccncc2)cc1	-0.8	0.0	1.7	5.5	0.7	-2.6
O=C(Oc1ccc(N(Cc2cccs2)C2=NS(=O)(=O)c3ccccc32)cc1)c1ccccc1	2.7	-1.9	0.5	68.6*	-12.3	1.6
O=C(CN1C(=O)C2C3C=CC(C3)C2C1=O)Nc1ccc2nccnc2c1 (stereo unspecified)	-5.4	-2.8	20.3*	-2.5	3.3	-0.4
COc1cc2cc(CN(Cc3cccs3)C(=S)Nc3ccc(C)cc3)c(=O)[nH]c2cc1OC	-0.6	-1.8	1.4	0.1	-1.6	49.8*
COc1ccc(/C(N)=N/OC(=O)c2cccc([N+](=O)[O-])c2)cc1	1.2	1.0	2.4	-0.2	4.6	11.9
COc1cc2c(cc1NC(=O)C(C)OC(=O)c1ccc(S(=O)(=O)Nc3ccccc3Cl)cc1)oc1ccccc12 (stereo unspecified)	0.3	0.8	-0.1	1.4	-6.7	78.2*
CC(C)c1onc(C(=O)NCc2cccs2)c1[N+](=O)[O-]	2.3	0.1	22.6*	-0.1	-4.1	1.3
COc1ccc(Cl)cc1Nc1nc(-c2sc(NC(=O)c3ccccc3)nc2C)cs1	x	x	2.1	-4.3	8.9	95.0*
O=C(/C(=N/O)c1ccccc1)c1ccccc1	1.5	2.7	x	x	x	x
CCN1/C(=C/c2ccc3ccccc3[n+]2CC)C=Cc2ccccc21	63.1*	-15.7	4.6	7.6	11.5	-8.7
Cc1oc2cc3oc(=O)c(CCC(=O)N(C)CC(=O)O)c(C)c3cc2c1C	-5.9	0.1	1.0	5.4	-1.8	-1.4
COc1ccc2[nH]c(C(=O)Nc3ccc(F)cc3Br)cc2c1	1.9	4.1	0.5	0.5	5.1	49.9*
COc1cccc(/C=N/Nc2nnc3c(n2)[nH]c2ccccc23)c1OC	-23.9	2.3	4.8	6.3	2.4	27.6
Cc1cccc(C(=O)OCCN2CCOCC2)c1	0.0	0.8	-2.6	-5.3	-0.9	-0.3
N#CC1=C(N2CCOCC2)/C(=C\c2ccccc2)CC1	-4.0	-1.5	-0.7	4.6	0.9	49.2*
O=C(NC(=S)Nc1cccc(O)c1)C12CC3CC(CC(C3)C1)C2	-0.9	-0.4	x	x	x	x
Cc1ccc2nc(N(CCN(C)C)C(=O)/C=C/c3cccs3)sc2c1	0.7	1.7	0.1	x	-5.7	48.3*
CCN1CCN(C(=O)c2cc3c(-c4ccc(Cl)cc4)nn(C)c3s2)CC1	-3.3	2.0	12.3	-3.0	1.1	63.5*
CC(C)(C)C(=O)Oc1cc(N)n(S(=O)(=O)c2ccc(F)cc2)n1	4.1	-1.2	1.3	u	19.9	1.9
COC(=O)C(Cc1c[nH]c2ccccc12)NC(=O)c1cncc(Br)c1 (stereo unspecified)	1.4	4.1	-1.1	-1.5	5.4	44.4
